ChEMBL document CHEMBL1139438, “Synthesis of N3,5'-cyclo-4-(beta-D-ribofuranosyl)-vic-triazolo[4,5-b]pyridin-5-one, a novel compound with anti-hepatitis C virus activity” (J Med Chem, 2004)

What was measured:
[1] = Effective concentration required for antiviral activity against pinchinde virus; assay type: functional
[2] = Effective concentration required for antiviral activity against west Nile virus; assay type: functional
[3] = Concentration required for cytotoxic activity against african green monkey kidney MA-104 cell line was determined using neutral red method; assay type: functional; settings: Cercopithecidae, MA104
[4] = test system: Respiratory syncytial virus; test: Effective concentration required for antiviral activity against respiratory syncytial virus; assay type: functional, organism-based; settings: human respiratory syncytial virus
[5] = Effective concentration required for antiviral activity against bovine viral diarrhoea virus; assay type: functional, Bovine viral diarrhea virus 1
[6] = test system: Human immunodeficiency virus; test: Effective concentration required for antiviral activity against human immunodeficiency virus; assay type: functional, organism-based; settings: Human immunodeficiency virus 1
[7] = test system: Hepatitis B virus; test: Effective concentration required for 90% of antiviral activity against hepatitis B virus; assay type: functional
[8] = Effective concentration required for 90% of antiviral activity against bovine viral diarrhoea virus; assay type: functional, Bovine viral diarrhea virus 1; settings: Bovine viral diarrhea virus isolates and strains
[9] = test system: Human immunodeficiency virus; test: Effective concentration required for 90% of antiviral activity against human immunodeficiency virus; assay type: functional; settings: Human immunodeficiency virus 1
[10] = test system: Huh-7; test: Effective concentration required for 90% reduction in subgenomic hepatitis C virus replicon RNA levels in Huh-7 cells after 96 hr of compound exposure; assay type: functional; settings: Homo sapiens, Huh-7, 96 h
Outline: (§1)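 HCV subgenomic replicon-bearing Huh-7 cells were seeded at 1000 cells/well in 96-well plates, with compound added immediately after seeding, and incubated for 96 h. Total cellular RNA was isolated. Replicon RNA and a ribosomal RNA internal control were amplified by single-step multiplex real-time RT-PCR. HCV RNA was normalized to rRNA by ΔΔCt and calibrated against the no-drug control. Recombinant interferon alpha-2a was the positive control.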

[11] = Effective concentration required for antiviral activity against punta toro A virus; assay type: functional
[12] = test system: Yellow fever virus; test: Effective concentration required for antiviral activity against yellow fever virus; assay type: functional, organism-based
[13] = test system: Human respirovirus 3; test: Effective concentration required for antiviral activity against Parainfluenza virus; assay type: functional, organism-based
[14] = test system: CCRF-CEM; test: Concentration required for cytotoxic activity against human T-cell lymphoma CEM cell line was determined using MST dye; assay type: functional
Outline: (§2)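 Cytotoxicity was read with an MTS-dye cell proliferation assay and expressed as CC50 (µM).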

[15] = test system: Vero; test: Concentration required for cytotoxic activity against african green monkey kidney Vero cell line was determined using MST dye; assay type: functional; settings: Chlorocebus sabaeus; outline: as §2
[16] = test system: SK-MEL-28; test: Concentration required for cytotoxic activity against human malignant melanoma SK-MEL-28 cell line was determined using MST dye; assay type: functional; outline: as §2
[17] = test system: HepG2; test: Concentration required for cytotoxic activity against human hepatocellular carcinoma HepG2 cell line was determined using MST dye; assay type: functional; outline: as §2
[18] = test system: Huh-7; test: Concentration required for cytotoxic activity against human hepatocellular carcinoma Huh-7 cell line was determined using MST dye; assay type: functional; outline: as §2
[19] = test system: A549; test: Concentration required for cytotoxic activity against human lung carcinoma A-549 cell line using neutral red method; assay type: functional
[20] = test system: LLC-MK2; test: Concentration required for cytotoxic activity against rhesus monkey kidney LLC-MK2 cell line was determined using neutral red method; assay type: functional, Cercopithecidae; settings: Macaca mulatta
[21] = test system: Measles morbillivirus; test: Effective concentration required for antiviral activity against measles virus; assay type: functional, organism-based
[22] = test system: Huh-7; test: Effective concentration required for reduction in subgenomic hepatitis C virus replicon RNA levels in Huh-7 cells after 96 hr of compound exposure; assay type: functional, cell-based; settings: Homo sapiens, Huh-7, 96 h; outline: as §1
[23] = test system: Vero; test: Concentration required for cytotoxic activity against african green monkey kidney Vero cell line was determined using neutral red dye; assay type: functional; settings: Chlorocebus sabaeus
[24] = test system: MDCK; test: Concentration required for cytotoxic activity against madin darby canine kidney MDCK cell line was determined using neutral red method; assay type: functional; settings: Canis lupus familiaris
[25] = test system: CV-1; test: Concentration required for cytotoxic activity against african green monkey kidney CV-1 cell line was determined using neutral red method; assay type: functional, Cercopithecidae; settings: Chlorocebus aethiops
[26] = Concentration required for cytotoxic activity against african green monkey kidney B-SC-1 cell line was determined using neutral red method; assay type: functional; settings: Cercopithecidae, BSC-1
[27] = test system: PBMC; test: Concentration required for cytotoxic activity against primary human peripheral blood mononuclear PBM cell line was determined using MST dye; assay type: functional; outline: as §2
[28] = test system: KB; test: Concentration required for cytotoxic activity against human epidermoid carcinoma of the nasopharynx KB cell line was determined using neutral red method; assay type: functional
[29] = test system: Influenza A virus; test: Effective concentration required for antiviral activity against Influenza A virus; assay type: functional, organism-based
[30] = test system: Influenza B virus; test: Effective concentration required for antiviral activity against Influenza B virus; assay type: functional, organism-based
[31] = test system: unidentified adenovirus; test: Effective concentration required for antiviral activity against adenovirus type 1; assay type: functional, organism-based, Human adenovirus 1
[32] = test system: Hepatitis B virus; test: Effective concentration required for antiviral activity against hepatitis B virus; assay type: functional, organism-based
[33] = test system: Human rhinovirus sp.; test: Effective concentration required for antiviral activity against rhinovirus; assay type: functional, organism-based, Enterovirus
[34] = test system: Human alphaherpesvirus 1; test: Effective concentration required for antiviral activity against herpes simplex virus type 1
[35] = test system: Human alphaherpesvirus 1; test: Effective concentration required for 90% of antiviral activity against herpes simplex virus type 1

Molecule `O=c1ccc2nnn3c2n1C1O[C@H](C3)[C@@H](O)[C@H]1O` has an EC50 [1] of over 100 µM, an EC50 [2] of over 100 µM and a CC50 [3] of over 100 µM. It also gave an EC50 [4] of over 100 µM, an EC50 [5] of over 100 µM and an EC50 [6] of over 100 µM. For the same molecule, the EC90 [7] was over 100 µM, the EC90 [8] was over 100 µM and the EC90 [9] was over 100 µM. The EC90 [10] was 79.8 µM, the EC50 [11] was over 100 µM and the EC50 [12] was over 100 µM. For the same molecule, the EC50 [13] was over 100 µM, the CC50 [14] was 13.8 µM and the CC50 [15] was over 100 µM. The CC50 [16] was over 100 µM, the CC50 [17] was 74.4 µM and the CC50 [18] was 49.6 µM. For the same molecule, the CC50 [19] was over 100 µM, the CC50 [20] was over 100 µM and the EC50 [21] was over 100 µM. The EC50 [22] was 19.7 µM, the CC50 [23] was over 100 µM and the CC50 [24] was over 100 µM. It also gave a CC50 [25] of over 100 µM, a CC50 [26] of over 100 µM and a CC50 [27] of over 100 µM. The CC50 [28] was over 100 µM, the EC50 [29] was over 100 µM and the EC50 [30] was 28 µM. It also gave an EC50 [31] of over 100 µM, an EC50 [32] of over 100 µM and an EC50 [33] of over 100 µM. The EC50 [34] was over 100 µM and the EC90 [35] was over 100 µM.
